For two compounds, outcome results are on record in PubChem BioAssay AID493236 (Broad Institute, 2011).

This test relates to proteasome chymotrypsin-like activity (human). The test can be described thus: inhibition of cellular proteasome chymotrypsin-like cleavage – cell-based, U2OS, luminescence, dry powder, set 4, counter-screen for HIF pathway activator project, dose response (AID 493236). The method in brief:
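test system = U2OS cells | schedule = 24 h plating, 4 h compound, 2 h reagent | compound dosing = 8 concentrations, 3-fold steps | controls = MG132 1 µM positive control, DMSO neutral control | measured by = Proteasome-Glo luminescence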
Background: A counterscreen serves to expose hits that act by an unwanted route or on another target.

Inconclusive results are not listed. Active and inactive are the calls of the source.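 Rule for the calls: active = luminescence cut by more than half of the full-inhibition control window in a dose series; inconclusive = no clear call, values can overlap the other calls; inactive = signal rising instead of falling, or the rest.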

For the compound `Oc1ccc(CN2CCC3CCCCC3C2)c2cccnc12` (configuration not stated), the outcome was inactive.

`N#CC1(c2ccccc2)CCN(Cc2ccc(O)c3ncccc23)CC1`: the call was inactive.
